Key:
DPPH assay = details: mean ± SD; for DPPH assay TEAC: isolated compounds
Method in brief: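 Reduction of the DPPH free radical by extracts, fractions or isolated compounds, done in 96-well format following a published procedure. Quercetin and ascorbic acid were positive controls and MeOH the negative control. Runs were in triplicate (n = 3), reported as mean ± SD. Total antioxidant capacity was expressed as trolox equivalent antioxidant capacity (TEAC).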

[1] = tested on: formation of advanced glycation end products (AGEs), BSA-methylglyoxal model; test: BSA-methylglyoxal antiglycation assay; type: biochemical, bovine; details: read-out: BSA-methylglyoxal model IC50; isolated compounds; mean ± SD
FRAP assay = details: isolated compounds; mean ± SD
Method in brief: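 FRAP: Fe3+ is reduced to Fe2+, which TPTZ chelates to form the Fe2+-TPTZ complex. Activity of isolated compounds was read from a trolox standard curve (7.78–1000 μM) and expressed as μM TE/mM. Quercetin and ascorbic acid were positive controls, MeOH the negative control. Triplicate runs (n = 3); mean ± SD.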

[2] = molecular target: T1, porcine pancreatic lipase (PPL) (Sus scrofa, UniProt P00591); test: Inhibition of pancreatic lipase; type: biochemical; details: read-out: lipase assay IC50, mean ± SD
T1 sequence (P00591 1-450): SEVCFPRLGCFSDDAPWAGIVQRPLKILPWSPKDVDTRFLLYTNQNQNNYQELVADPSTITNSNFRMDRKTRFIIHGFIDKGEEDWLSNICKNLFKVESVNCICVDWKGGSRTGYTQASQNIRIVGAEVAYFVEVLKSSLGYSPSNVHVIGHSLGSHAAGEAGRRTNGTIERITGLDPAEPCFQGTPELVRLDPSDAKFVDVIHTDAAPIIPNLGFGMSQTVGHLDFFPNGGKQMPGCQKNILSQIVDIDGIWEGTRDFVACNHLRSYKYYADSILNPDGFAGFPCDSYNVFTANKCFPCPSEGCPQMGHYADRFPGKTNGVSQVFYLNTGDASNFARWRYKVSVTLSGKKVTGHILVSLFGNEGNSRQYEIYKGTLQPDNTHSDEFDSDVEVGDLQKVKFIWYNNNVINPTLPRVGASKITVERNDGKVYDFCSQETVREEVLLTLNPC

α-glucosidase (yeast) = α-glucosidase (yeast) (Saccharomyces cerevisiae, UniProt P53341); test: Inhibition of α-glucosidase; type: biochemical; details: read-out: α-glucosidase assay IC50; yeast enzyme; mean ± SD
[3] = tested on: formation of advanced glycation end products (AGEs), BSA-fructose model; test: BSA-fructose antiglycation assay; type: biochemical, bovine; details: read-out: BSA-fructose model IC50; isolated compounds; mean ± SD
ABTS assay = details: isolated compounds; mean ± SD
Method in brief: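 ABTS radical-scavenging capacity of isolated compounds, from a modified literature method. Activity was read from a trolox calibration curve (7.78–1000 μM) and expressed as trolox equivalents (μM TE/mM). Ascorbic acid and quercetin served as positive controls, MeOH as negative control. Each sample was run in triplicate (n = 3); values are mean ± SD.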

[4] = tested on: formation of AGEs induced by glucose or methylglyoxal; details: at 100 μM; cited from earlier work

α-glucosidase (yeast), sequence (P53341 whole entry): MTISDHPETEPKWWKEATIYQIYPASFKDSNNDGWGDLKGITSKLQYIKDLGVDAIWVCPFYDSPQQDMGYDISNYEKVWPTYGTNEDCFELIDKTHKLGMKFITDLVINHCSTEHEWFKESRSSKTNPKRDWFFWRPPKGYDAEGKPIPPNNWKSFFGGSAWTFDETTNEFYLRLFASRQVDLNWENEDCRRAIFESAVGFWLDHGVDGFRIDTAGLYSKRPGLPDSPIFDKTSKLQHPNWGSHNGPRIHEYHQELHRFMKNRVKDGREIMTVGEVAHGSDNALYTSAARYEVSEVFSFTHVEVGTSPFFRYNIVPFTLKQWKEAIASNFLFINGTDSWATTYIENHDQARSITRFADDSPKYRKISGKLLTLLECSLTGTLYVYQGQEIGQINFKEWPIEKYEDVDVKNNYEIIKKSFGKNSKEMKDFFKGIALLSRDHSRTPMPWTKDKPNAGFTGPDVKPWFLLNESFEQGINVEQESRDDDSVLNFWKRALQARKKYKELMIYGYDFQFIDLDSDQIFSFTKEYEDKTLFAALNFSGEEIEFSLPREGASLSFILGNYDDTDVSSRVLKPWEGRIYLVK

Row | Compound | DPPH assay TEAC (DPPH assay) [μM TE/mM] | IC50 [1] [µM] | FRAP assay TEAC (FRAP assay) [μM TE/mM] | IC50 [2] [µM] | IC50 (α-glucosidase (yeast)) [µM] | IC50 [3] [µM] | ABTS assay TEAC (ABTS assay) [μM TE/mM] | DPPH assay EC50 (DPPH assay; extracts/fractions) [µg/mL] | efficacy against formation of AGEs [4]
1 | 12β-O-benzoyl 3β,8β,12β,14β,20-pentahydroxy-(20S)-pregn-5-ene-3-O-β-D-glucopyranosyl-(1 → 4)-O-β-D-digitaloside [compound 1] | 43.30 ± 3.12 | > 1300 | 17.96 ± 4.25 | > 100 | 920 ± 20 | 502 ± 70.9 | 12.14 ± 14.86 |  | 
2 | O=C1O[C@H]([C@@H](O)CO)C(O)=C1O [ascorbic acid, reference compound] | 802.73 ± 32.63 |  | 1195.58 ± 4.41 |  |  |  | 1132.84 ± 20.25 | 2.76 ± 1.63 | 
3 | CO[C@@H]1[C@@H](O)[C@H](O[C@H]2CC[C@@]3(C)C(=CC[C@]4(O)[C@@H]3CC[C@]3(C)[C@@H]([C@H](C)O[C@@H]5O[C@H](CO)[C@@H](O)[C@H](OC(=O)CC(C)C)[C@H]5O)CC[C@@]34O)C2)O[C@H](C)[C@@H]1O[C@@H]1O[C@H](CO)[C@@H](O)[C@H](O)[C@H]1O [compound 2, 3β,8β,14β,20-tetrahydroxy-(20S)-pregn-5-ene-3-O-β-D-glucopyranosyl-(1 → 4)-O-β-D-digitaloside-20-O-3-Isoval-β-D-glucopyranoside] | 30.27 ± 2.70 | > 1300 | 23.08 ± 1.89 | > 100 | 670 ± 10 |  | 9.19 ± 15.59 |  | 
4 | O=c1cc(-c2ccc(O)cc2)oc2cc(O)c([C@@H]3O[C@H](CO)[C@@H](O)[C@H](O)[C@H]3O)c(O)c12 [isovitexin] |  |  |  |  |  |  |  |  | over 85%
5 | O=c1c(O)c(-c2ccc(O)c(O)c2)oc2cc(O)cc(O)c12 [quercetin, reference compound] | 953.94 ± 4.17 | 847.3 ± 1.04 | 1373.75 ± 35.39 |  |  | 50.6 ± 3.9 | 1435.38 ± 14.02 |  | 
6 | O=c1cc(-c2ccc(O)cc2)oc2c([C@@H]3O[C@H](CO)[C@@H](O)[C@H](O)[C@H]3O)c(O)cc(O)c12 [vitexin] |  |  |  |  |  |  |  |  | over 85%
7 | CC[C@H](CC[C@@H](C)[C@H]1CC[C@H]2[C@@H]3CC=C4C[C@@H](O[C@@H]5O[C@H](CO)[C@@H](O)[C@H](O)[C@H]5O)CC[C@]4(C)[C@H]3CC[C@]12C)C(C)C [β-sitosterol-glucoside] | 36.27 ± 10.39 | > 1300 | 66.21 ± 16.25 |  |  | 1032 ± 2.48 | 11.81 ± 7.07 |  | 
8 | CC[C@H](CC[C@@H](C)[C@H]1CC[C@H]2[C@@H]3CC=C4C[C@@H](O)CC[C@]4(C)[C@H]3CC[C@]12C)C(C)C [β-sitosterol] | 37.87 ± 11.03 | > 1300 | 13.50 ± 3.48 |  |  | > 1300 | 3.42 ± 9.77 |  | 
